The values that follow come from ChEMBL document CHEMBL1122781, “[(Aminomethyl)aryloxy]acetic acid esters. A new class of high-ceiling diuretics. 1. Effects of nitrogen and aromatic nuclear substitution” (J Med Chem, 1984).

Series [1] has as its system Rattus norvegicus. As to the kind of experiment: Diuretic activity was evaluated by measuring amount of Cl- during 0-6 hr in urine of normotensive saline loaded rats at 100.0mg/kg, po. It is filed as ADME, organism-based. Conditions: in vivo, 100 mg/kg. Summed up:
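Male Sprague–Dawley rats (275–375 g), fed and watered ad libitum before testing but not during it, eight per group. Compound in 0.2% methylcellulose/water given orally at 2 mL/kg, immediately followed by a 0.9% saline load equal to 5% of body weight. Rats were kept in individual metabolism cages. Urine was sampled at 2, 6 and 24 h for volume, Na+, K+, Cl−, uric acid and osmolality.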

Series [2] relates to Rattus norvegicus. As to the kind of experiment: Percent change of arterial blood pressure in spontaneously hypertensive rats at the dose of 3 mg/kg (p.o.) after 24 hr (control BP(mm Hg)=221). It is filed as functional. Conditions: route oral.
The nature of series [3]: Diuretic activity was evaluated by measuring amount of K+ during 0-6 hr in urine of normotensive water loaded monkey at 3mg/kg, po. Conditions: simiiformes, in vivo.

Turning to `CCOC(=O)COc1ccc(C(=O)c2ccc(O)c(CN)c2)c(Cl)c1Cl.Cl`, the results for the Diuretic activity (in the series with Rattus norvegicus [1]; in series [3]) were 16.6 m equiv kg-1 and 1.1 m equiv kg-1, respectively. Further, in the series on Rattus norvegicus [2], the Change is given as -14%.
